In brackets after ≈: the same amount, converted by molar mass.
Assays:
[1] = Antioxidant activity assessed as DPPH radical scavenging activity at 80 ug/ml after 20 mins by spectrophotometry relative to control; type: physicochemical
In short: (§1)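 Radical scavenging measured in vitro by DPPH and by hydroxyl radical scavenging assays. Each run in triplicate at five concentrations, reported as mean ± SD of three replicates.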

[2] = Antioxidant activity assessed as DPPH radical scavenging activity at 20 ug/ml after 20 mins by spectrophotometry relative to control; type: physicochemical; in short: as §1
[3] = Antioxidant activity assessed as DPPH radical scavenging activity at 100 ug/ml after 20 mins by spectrophotometry relative to control; type: physicochemical; in short: as §1
[4] = Antioxidant activity assessed as DPPH radical scavenging activity at 60 ug/ml after 20 mins by spectrophotometry relative to control; type: physicochemical; in short: as §1
[5] = Antioxidant activity assessed as DPPH radical scavenging activity at 40 ug/ml after 20 mins by spectrophotometry relative to control; type: physicochemical; in short: as §1
Aspergillus niger = experiment: Antimicrobial activity against Aspergillus niger after 72 hrs by broth dilution method; type: functional
In short: (§2)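 MIC by broth dilution in triplicate, reported as mean ± SD. Panel: bacteria S. aureus, S. pyogenes, E. coli; fungi C. neoformans, A. niger, A. flavus. Ciprofloxacin served as positive control for bacteria and nystatin for fungi. DMSO was the solvent and solvent control.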

[6] = Antioxidant activity assessed as hydroxyl radical scavenging activity at 80 ug/ml after 60 mins relative to control; type: physicochemical; conditions: 1 h; in short: as §1
Streptococcus pyogenes = experiment: Antimicrobial activity against Streptococcus pyogenes after 24 hrs by broth dilution method; type: functional; in short: as §2
[7] = Antioxidant activity assessed as hydroxyl radical scavenging activity at 20 ug/ml after 60 mins relative to control; type: physicochemical; conditions: 1 h; in short: as §1
Cryptococcus neoformans = experiment: Antimicrobial activity against Cryptococcus neoformans after 72 hrs by broth dilution method; type: functional; in short: as §2
[8] = Antioxidant activity assessed as hydroxyl radical scavenging activity at 100 ug/ml after 60 mins relative to control; type: physicochemical; conditions: 1 h; in short: as §1
Staphylococcus aureus = experiment: Antimicrobial activity against Staphylococcus aureus after 24 hrs by broth dilution method; type: functional; in short: as §2
[9] = Antioxidant activity assessed as hydroxyl radical scavenging activity at 60 ug/ml after 60 mins relative to control; type: physicochemical; conditions: 1 h; in short: as §1
[10] = Antioxidant activity assessed as hydroxyl radical scavenging activity at 40 ug/ml after 60 mins relative to control; type: physicochemical; conditions: 1 h; in short: as §1
Escherichia coli = experiment: Antimicrobial activity against Escherichia coli after 24 hrs by broth dilution method; type: functional; in short: as §2
Aspergillus flavus = experiment: Antimicrobial activity against Aspergillus flavus after 72 hrs by broth dilution method; type: functional; in short: as §2

| Compound | Activity [1] | Activity [2] | Activity [3] | Activity [4] | Activity [5] | MIC (Aspergillus niger) | Activity [6] | MIC (Streptococcus pyogenes) | Activity [7] | MIC (Cryptococcus neoformans) | Activity [8] | MIC (Staphylococcus aureus) | Activity [9] | Activity [10] | MIC (Escherichia coli) | MIC (Aspergillus flavus) |
| --- | --- | --- | --- | --- | --- | --- | --- | --- | --- | --- | --- | --- | --- | --- | --- | --- |
| O=C1O[C@H]([C@@H](O)CO)C(O)=C1O [ASCORBIC ACID] | 24.25% | 15.08% | 28.65% | 21.98% | 16.87% | – | – | – | – | – | – | – | – | – | – | – |
| CCOC(=O)[C@@H]1CC(=O)c2sccc2[C@H]1c1ccc(OC)c(OC)c1 | 22.87% | 14.65% | 25.54% | 20.93% | 14.76% | 25 µg/mL (≈ 69.4 µM) | 30.37% | 50 µg/mL (≈ 139 µM) | 12.23% | 25 µg/mL (≈ 69.4 µM) | 34.02% | 50 µg/mL (≈ 139 µM) | 24.07% | 16.64% | 25 µg/mL (≈ 69.4 µM) | 50 µg/mL (≈ 139 µM) |
| O=C(O)c1cn(C2CC2)c2cc(N3CCNCC3)c(F)cc2c1=O [CIPROFLOXACIN] | – | – | – | – | – | – | – | 50 µg/mL (≈ 151 µM) | – | – | – | – | – | – | 25 µg/mL (≈ 75.4 µM) | – |
| CCOC(=O)[C@@H]1CC(=O)c2sccc2[C@H]1c1ccccc1OC | 19.65% | 10.76% | 21.65% | 17.76% | 13.54% | 25 µg/mL (≈ 75.7 µM) | 29.77% | 50 µg/mL (≈ 151 µM) | 11.87% | 25 µg/mL (≈ 75.7 µM) | 31.56% | 25 µg/mL (≈ 75.7 µM) | 22.76% | 15.98% | 50 µg/mL (≈ 151 µM) | 50 µg/mL (≈ 151 µM) |
| COc1ccc(O)c(C(C)(C)C)c1.COc1ccc(O)cc1C(C)(C)C [BUTYLATED HYDROXYANISOLE] | – | – | – | – | – | – | 32.03% | – | 13.87% | – | 36.87% | – | 25.58% | 17.95% | – | – |
| CCOC(=O)C1C(C(=O)c2cccs2)C1c1ccc(OC)cc1OC (configuration not stated) | – | – | – | – | – | 50 µg/mL (≈ 139 µM) | – | 25 µg/mL (≈ 69.4 µM) | – | 25 µg/mL (≈ 69.4 µM) | – | 25 µg/mL (≈ 69.4 µM) | – | – | 25 µg/mL (≈ 69.4 µM) | 50 µg/mL (≈ 139 µM) |
| CCOC(=O)C1C(C(=O)c2cccs2)C1c1ccccc1OC (configuration not stated) | – | – | – | – | – | 75 µg/mL (≈ 227 µM) | – | 100 µg/mL (≈ 303 µM) | – | 75 µg/mL (≈ 227 µM) | – | 50 µg/mL (≈ 151 µM) | – | – | 75 µg/mL (≈ 227 µM) | 25 µg/mL (≈ 75.7 µM) |
| CCOC(=O)C1C(C(=O)c2cccs2)C1c1cc(OC)cc(OC)c1 (configuration not stated) | – | – | – | – | – | 50 µg/mL (≈ 139 µM) | – | 75 µg/mL (≈ 208 µM) | – | 50 µg/mL (≈ 139 µM) | – | 50 µg/mL (≈ 139 µM) | – | – | 75 µg/mL (≈ 208 µM) | 75 µg/mL (≈ 208 µM) |
| CCOC(=O)C1C(C(=O)c2cccs2)C1c1ccc(OC)c(OC)c1 (configuration not stated) | – | – | – | – | – | 25 µg/mL (≈ 69.4 µM) | – | 50 µg/mL (≈ 139 µM) | – | 25 µg/mL (≈ 69.4 µM) | – | 25 µg/mL (≈ 69.4 µM) | – | – | 25 µg/mL (≈ 69.4 µM) | 50 µg/mL (≈ 139 µM) |
| CCOC(=O)[C@@H]1CC(=O)c2sccc2[C@H]1c1ccc(OC)cc1 | 23.92% | 15.02% | 26.22% | 20.31% | 16.71% | 25 µg/mL (≈ 75.7 µM) | 30.98% | 25 µg/mL (≈ 75.7 µM) | 13.03% | 50 µg/mL (≈ 151 µM) | 34.09% | 50 µg/mL (≈ 151 µM) | 24.76% | 17.98% | 50 µg/mL (≈ 151 µM) | 50 µg/mL (≈ 151 µM) |
| CCOC(=O)[C@@H]1CC(=O)c2sccc2[C@H]1c1ccc(OC)cc1OC | 18.64% | 9.76% | 20.76% | 14.98% | 11.76% | 100 µg/mL (≈ 277 µM) | 23.87% | 50 µg/mL (≈ 139 µM) | 10.05% | 50 µg/mL (≈ 139 µM) | 26.82% | 50 µg/mL (≈ 139 µM) | 19.87% | 12.76% | 75 µg/mL (≈ 208 µM) | 75 µg/mL (≈ 208 µM) |
| CCOC(=O)[C@@H]1CC(=O)c2sccc2[C@H]1c1cc(OC)cc(OC)c1 | 27.43% | 18.56% | 31.54% | 24.76% | 19.97% | 25 µg/mL (≈ 69.4 µM) | 36.32% | 25 µg/mL (≈ 69.4 µM) | 16.76% | 12.5 µg/mL (≈ 34.7 µM) | 41.5% | 12.5 µg/mL (≈ 34.7 µM) | 29.65% | 20.65% | 12.5 µg/mL (≈ 34.7 µM) | 25 µg/mL (≈ 69.4 µM) |
| NYSTATIN | – | – | – | – | – | 50 µg/mL | – | – | – | 25 µg/mL | – | – | – | – | – | 50 µg/mL |
| CCOC(=O)C1C(C(=O)c2cccs2)C1c1ccc(OC)cc1 (configuration not stated) | – | – | – | – | – | 100 µg/mL (≈ 303 µM) | – | 50 µg/mL (≈ 151 µM) | – | 50 µg/mL (≈ 151 µM) | – | 50 µg/mL (≈ 151 µM) | – | – | 50 µg/mL (≈ 151 µM) | 100 µg/mL (≈ 303 µM) |
| CCOC(=O)[C@@H]1CC(=O)c2sccc2[C@H]1c1ccc(OCC)cc1 | 25.43% | 17.08% | 28.96% | 22.87% | 18.54% | 75 µg/mL (≈ 218 µM) | 34.13% | 50 µg/mL (≈ 145 µM) | 15.43% | 25 µg/mL (≈ 72.6 µM) | 37.99% | 75 µg/mL (≈ 218 µM) | 26.98% | 19.76% | 50 µg/mL (≈ 145 µM) | 100 µg/mL (≈ 290 µM) |
| CCOC(=O)C1C(C(=O)c2cccs2)C1c1ccc(OCC)cc1 (configuration not stated) | – | – | – | – | – | 12.5 µg/mL (≈ 36.3 µM) | – | 25 µg/mL (≈ 72.6 µM) | – | 12.5 µg/mL (≈ 36.3 µM) | – | 12.5 µg/mL (≈ 36.3 µM) | – | – | 25 µg/mL (≈ 72.6 µM) | 25 µg/mL (≈ 72.6 µM) |
